{"data": "Results gathered from unrelated publications", "cell line": "MCF7", "read-out": "cell growth or viability", "note": "Compare with care: the assays were run in different laboratories."}
{"Structure (SMILES)": "[Cl-].[Cl-].[Co+2]", "method": "MTT", "time": "48 h", "IC50": "> 150 µM"}
{"Structure (SMILES)": "CO[C@]1([C@@H]2CSC(=O)N2C2CCCC2)C[C@H]2C[C@@H](CC[C@H](C)/C=C\\C=C\\CC/C(C)=C\\C(=O)O2)O1", "method": "MTT", "time": "72 h", "IC50": "5.3 µM"}
{"Structure (SMILES)": "N.N.[Cl][Pt][Cl]", "method": "MTT", "time": "48 h", "IC50": "15.6 µM"}
{"Structure (SMILES)": "CO[C@]1([C@@H]2CSC(=O)N2CCCO)C[C@H]2C[C@@H](CC[C@H](C)/C=C\\C=C\\CC/C(C)=C\\C(=O)O2)O1", "method": "MTT", "time": "72 h", "IC50": "19.2 µM"}
{"Structure (SMILES)": "O=C(Oc1ccc(Br)cc1)[c-]1cccc1.[Fe+2].c1cc[cH-]c1", "method": "MTT", "time": "72 h", "IC50": "9.2 µM"}
{"Structure (SMILES)": "O=c1ccc2ccc3occc3c2o1", "method": "WST-1", "time": "48 h", "IC50": "7 µM"}
{"Structure (SMILES)": "N[C@@H](Cc1ccc(N(CCCl)CCCl)cc1)C(=O)O", "method": "CCK-8", "time": "48 h", "IC50": "> 50 µM"}
{"Structure (SMILES)": "COCO[C@@H]1[C@H]2OC(C)(C)O[C@H]2[C@H](O[C@H]2C[C@H]3OC(C)(C)OC[C@]34[C@@H]3[C@@H](CC[C@]4(O)C2)[C@@]2(O)CC[C@H](CO)[C@@]2(C)C[C@H]3OCOC)O[C@H]1C", "method": "resazurin", "time": "72 h", "IC50": "> 100 µM"}
{"Structure (SMILES)": "C/C1=C/C(=O)O[C@@H]2C[C@@H](CC[C@H](C)/C=C\\C=C\\CC1)O[C@@](OC(=O)c1ccccc1)([C@@H]1CSC(=O)N1)C2", "method": "MTT", "time": "72 h", "IC50": "0.52 µM"}
{"Structure (SMILES)": "CC1c2c(c3ccccc3oc2=O)Oc2ncn(N)c(=N)c21 (centres unmarked)", "method": "MTT", "time": "72 h", "IC50": "> 75 µM"}
{"Structure (SMILES)": "C[C@@H]1O[C@@H](O[C@H]2C[C@@H](O)[C@]3(CO)[C@H]4[C@H](O)C[C@]5(C)[C@@H](C6=CC(=O)OC6)CC[C@]5(O)[C@@H]4CC[C@]3(O)C2)[C@H](O)[C@H](O)[C@H]1O", "method": "resazurin", "time": "72 h", "IC50": "0.053 µM"}
{"Structure (SMILES)": "C/C1=C/C(=O)O[C@@H]2C[C@@H](CC[C@H](C)/C=C\\C=C\\CC1)O[C@@](O)([C@@H]1CSC(=O)N1CO)C2", "method": "MTT", "time": "72 h", "IC50": "0.12 µM"}
{"Structure (SMILES)": "O=c1ccc2cc3ccoc3cc2o1", "method": "WST-1", "time": "48 h", "IC50": "32.4 µM"}
{"Structure (SMILES)": "O=C(Oc1ccc(-n2cccc2)cc1)[c-]1cccc1.[Fe+2].c1cc[cH-]c1", "method": "MTT", "time": "72 h", "IC50": "1.4 µM"}
{"Structure (SMILES)": "C/C1=C/C(=O)O[C@@H]2C[C@@H](CC[C@H](C)/C=C\\C=C\\CC1)O[C@@](OCCc1ccccc1)([C@@H]1CSC(=O)N1)C2", "method": "MTT", "time": "72 h", "IC50": "0.1 µM"}
{"Structure (SMILES)": "COc1c2c(cc3c1OCO3)[C@]13C=C[C@H](OC)C[C@@H]1[N@](C2)C[C@H]3OC(=O)c1ccoc1", "method": "WST-1", "IC50": "> 10 µM"}
{"Structure (SMILES)": "O=C1[O][Pt]2([NH][C@@H]3CCCC[C@H]3[NH]2)[O]C1=O", "method": "MTT", "time": "96 h", "IC50": "2.6 µM"}
{"Structure (SMILES)": "C/C1=C/C(=O)O[C@@H]2C[C@@H](CC[C@H](C)/C=C\\C=C\\CC1)O[C@@](O)([C@@H]1CSC(=O)N1Cc1ccccc1)C2", "method": "MTT", "time": "72 h", "IC50": "0.63 µM"}
{"Structure (SMILES)": "C=C(C)C(=O)O[C@H]1CC2=C[C@@H](C/C(C)=C/[C@H]3OC(=O)C(=C)[C@H]13)OC2=O", "method": "MTT", "time": "24 h", "IC50": "2.3 µM"}
{"Structure (SMILES)": "COc1c2c(cc3c1OCO3)[C@]13C=C[C@H](OC)C[C@@H]1[N@](C2)C[C@H]3OC(=O)c1ccco1", "method": "WST-1", "IC50": "> 10 µM"}
